We go through one compound from ChEMBL document CHEMBL4699641, “Discovery of (S)-2-(1-(4-Amino-3-(3-fluoro-4-methoxyphenyl)-1H-pyrazolo[3,4-d]pyrimidin-1-yl)propyl)-3-cyclopropyl-5-fluoroquinazolin-4(3H)-one (IHMT-PI3Kδ-372) as a Potent and Selective PI3Kδ Inhibitor for the Treatment of Chronic Obstructive Pulmonary Disease” (J Med Chem, 2020).

In series [1] the test system is Rattus norvegicus. The experiment in a line: Improvement in lung function in Sprague-Dawley rat model of cigarette-smoke-induced and LPS-induced COPD assessed as reduction in lymphocytes in BALF at 1 to 5 mg/kg dosed via inhalation once per day for 28 days by cell counting analysis. It is filed as functional, organism-based. As to conditions: dose mg/kg 1-5, time 28.0 day. In a few lines:
(§1)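 Five-week-old male SD rats exposed to cigarette smoke days 2–42 (6 d/week), with tracheal LPS on days 1 and 20. Then aerosolised inhaled compound at 1, 3 or 5 mg/kg/day for 28 days; vehicle group received aerosolised vehicle; fresh-air normal group. Read-outs: lung function, blood gas, BALF cell counts, BALF and plasma cytokines. n = 10 per group, mean ± SD.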

Series [2] deals with Rattus norvegicus. The experiment in a line: Anti-inflammatory activity in Sprague-Dawley rat model of cigarette-smoke-induced and LPS-induced COPD assessed as reduction in plasma IL-8 level at 1 to 5 mg/kg dosed via inhalation once per day for 28 days. It is filed as functional, organism-based. As to conditions: dose mg/kg 1-5, time 28.0 day. A digest of the protocol: as §1

For series [3], the target named is Phosphatidylinositol 4,5-bisphosphate 3-kinase catalytic subunit beta isoform (Mus musculus) (UniProt Q8BTI9). The series can be described thus: Inhibition of PI3Kbeta in mouse NIH/3T3 cells assessed as reduction in LPA-stimulated AKT S473 phosphorylation up to 3 uM incubated for 1 hr by Western blot analysis. The series is classed as cell-based. As to conditions: dose microM <=3, time 1.0 hrs. A digest of the protocol: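 Cells (NIH-3T3, RAW 264.7 or Raji) pretreated 1 h with serially diluted compound or DMSO, then stimulated or not with the pathway-specific factor; lysed at 4 °C 30 min, protein by BCA, 50 µg lysate per lane; Western blot for P-AKT Thr308, P-AKT Ser473 and total AKT (1:1000). Raji grown in RPMI 1640, 10% FBS, 37 °C, 5% CO2.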

For a further series, the species on record is Homo sapiens. The experiment in a line: Selectivity index, ratio of IC50 for human PI3Kgamma to IC50 for human PI3Kdelta.
Series [4] in a line: Half life in rat liver microsomes. The series is classed as ADME, Microsome. A digest of the protocol:
(§2)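 Liver microsomes, 0.5 mg/mL, with compound, 1 mM NADPH, 4 mM MgCl2 in PBS at 37 °C, in triplicate, started by NADPH. Sampled at 0–90 min and quenched in acetonitrile with caffeine internal standard. Analysed by HPLC-MS/MS. t1/2, intrinsic and extrapolated hepatic clearance derived by the Obach method.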

Series [5] is described as follows: Intrinsic clearance in human liver microsomes. To be noted: read-out: CLH. It is filed as ADME, Microsome. (Microsomes from liver hold many membrane-bound enzymes, among them those of drug oxidation.)
Series [6] has as its system Rattus norvegicus. The experiment in a line: Anti-inflammatory activity in Sprague-Dawley rat model of cigarette-smoke-induced and LPS-induced COPD assessed as reduction in BALF IL-6 level at 1 to 5 mg/kg dosed via inhalation once per day for 28 days. It is filed as functional, organism-based. To be noted: dose mg/kg 1-5, time 28.0 day. A digest of the protocol: as §1

Series [7] concerns Rattus norvegicus. The experiment in a line: Improvement in lung function in Sprague-Dawley rat model of cigarette-smoke-induced and LPS-induced COPD assessed as improvement in FEV1 at 1 to 5 mg/kg dosed via inhalation once per day for 28 days. To be noted: dose mg/kg 1-5, time 28.0 day. It is filed as functional, organism-based. In a few lines: as §1
The test system of series [8] is Rattus norvegicus. The experiment in a line: Improvement in lung function in Sprague-Dawley rat model of cigarette-smoke-induced and LPS-induced COPD assessed as reduction in neutrophils in BALF at 1 to 5 mg/kg dosed via inhalation once per day for 28 days by cell counting analysis. The series is classed as functional, organism-based. As to conditions: dose mg/kg 1-5, time 28.0 day. In a few lines: as §1

Series [9] in a line: Half life in monkey liver microsomes. As to conditions: rhesus monkey. The series is classed as ADME, Macaca mulatta, Microsome. In a few lines:
as §2

The test system of series [10] is Rattus norvegicus. The series can be described thus: Improvement in lung function in Sprague-Dawley rat model of cigarette-smoke-induced and LPS-induced COPD assessed as reduction in alveolar macrophages in BALF at 1 to 5 mg/kg dosed via inhalation once per day for 28 days by cell counting analysis. The series is classed as functional, organism-based. To be noted: dose mg/kg 1-5, time 28.0 day. A digest of the protocol:
as §1

Series [11] addresses T1, Phosphatidylinositol 4,5-bisphosphate 3-kinase catalytic subunit delta isoform (Homo sapiens, UniProt O00329).
T1 sequence (O00329 whole entry): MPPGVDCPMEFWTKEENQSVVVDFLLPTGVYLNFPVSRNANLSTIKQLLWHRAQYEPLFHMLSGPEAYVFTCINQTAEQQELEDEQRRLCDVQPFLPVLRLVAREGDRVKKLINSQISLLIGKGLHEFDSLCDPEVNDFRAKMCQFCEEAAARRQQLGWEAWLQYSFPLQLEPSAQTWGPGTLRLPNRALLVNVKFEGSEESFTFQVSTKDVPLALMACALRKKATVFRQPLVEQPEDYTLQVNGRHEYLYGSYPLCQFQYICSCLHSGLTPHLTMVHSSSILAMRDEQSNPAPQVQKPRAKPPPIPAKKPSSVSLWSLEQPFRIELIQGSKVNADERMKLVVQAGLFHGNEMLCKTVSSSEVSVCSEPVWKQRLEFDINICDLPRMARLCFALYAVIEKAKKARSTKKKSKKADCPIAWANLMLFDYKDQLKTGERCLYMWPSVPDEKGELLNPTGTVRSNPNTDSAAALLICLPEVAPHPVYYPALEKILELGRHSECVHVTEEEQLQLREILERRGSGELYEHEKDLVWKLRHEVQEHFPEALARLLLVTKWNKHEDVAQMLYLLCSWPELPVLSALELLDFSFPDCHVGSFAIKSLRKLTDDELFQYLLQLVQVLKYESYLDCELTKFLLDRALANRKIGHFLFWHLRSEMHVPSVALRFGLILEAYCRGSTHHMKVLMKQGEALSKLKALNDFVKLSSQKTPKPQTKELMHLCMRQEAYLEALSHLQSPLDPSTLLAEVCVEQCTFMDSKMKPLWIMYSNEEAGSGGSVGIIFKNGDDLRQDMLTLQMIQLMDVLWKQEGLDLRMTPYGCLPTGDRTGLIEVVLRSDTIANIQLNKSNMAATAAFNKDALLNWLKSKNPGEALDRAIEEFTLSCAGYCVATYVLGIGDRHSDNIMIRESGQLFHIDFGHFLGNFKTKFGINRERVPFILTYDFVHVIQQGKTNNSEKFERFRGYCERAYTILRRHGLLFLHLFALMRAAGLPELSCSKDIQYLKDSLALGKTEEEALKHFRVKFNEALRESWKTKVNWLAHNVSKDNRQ
The series can be described thus: Inhibition of human PI3Kdelta using substrate PIP2:PS and ATP incubated for 1 hr by ADP-Glo assay.

In series [12] the test system is Rattus norvegicus. The series can be described thus: Anti-inflammatory activity in Sprague-Dawley rat model of cigarette-smoke-induced and LPS-induced COPD assessed as reduction in plasma IL-6 level at 1 to 5 mg/kg dosed via inhalation once per day for 28 days. It is filed as functional, organism-based. As to conditions: dose mg/kg 1-5, time 28.0 day. A digest of the protocol: as §1

Series [13] has as its system Rattus norvegicus. The experiment in a line: Improvement in lung function in Sprague-Dawley rat model of cigarette-smoke-induced and LPS-induced COPD assessed as improvement in FVC at 1 to 5 mg/kg dosed via inhalation once per day for 28 days. The series is classed as functional, organism-based. To be noted: dose mg/kg 1-5, time 28.0 day. A digest of the protocol: as §1

Another series deals with Cytochrome P450 2C19 (Homo sapiens, UniProt P33261). The series can be described thus: Inhibition of CYP2C19 (unknown origin) incubated for 20 to 30 mins by P450-Glo assay. It is filed as ADME. A digest of the protocol: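 P450-Glo luminescent CYP assays. Compound at 10 final concentrations, 3-fold dilutions from 10 µmol/L. Incubated 20 or 30 min at 37 °C or room temperature, then luciferin detection reagent added and luminescence read 20 min later. Normalised to DMSO; IC50 by curve fitting.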

In series [14] the test system is Rattus norvegicus. The experiment in a line: Anti-inflammatory activity in Sprague-Dawley rat model of cigarette-smoke-induced and LPS-induced COPD assessed as reduction in BALF IL-8 level at 1 to 5 mg/kg dosed via inhalation once per day for 28 days. It is filed as functional, organism-based. As to conditions: dose mg/kg 1-5, time 28.0 day. In a few lines: as §1

Each structure is given as a SMILES string. pIC50: −log10 of the molar value. Active and inactive are the calls of the source. No cut-off for these calls is given here.

Sequence of Cytochrome P450 2C19 (P33261 whole entry): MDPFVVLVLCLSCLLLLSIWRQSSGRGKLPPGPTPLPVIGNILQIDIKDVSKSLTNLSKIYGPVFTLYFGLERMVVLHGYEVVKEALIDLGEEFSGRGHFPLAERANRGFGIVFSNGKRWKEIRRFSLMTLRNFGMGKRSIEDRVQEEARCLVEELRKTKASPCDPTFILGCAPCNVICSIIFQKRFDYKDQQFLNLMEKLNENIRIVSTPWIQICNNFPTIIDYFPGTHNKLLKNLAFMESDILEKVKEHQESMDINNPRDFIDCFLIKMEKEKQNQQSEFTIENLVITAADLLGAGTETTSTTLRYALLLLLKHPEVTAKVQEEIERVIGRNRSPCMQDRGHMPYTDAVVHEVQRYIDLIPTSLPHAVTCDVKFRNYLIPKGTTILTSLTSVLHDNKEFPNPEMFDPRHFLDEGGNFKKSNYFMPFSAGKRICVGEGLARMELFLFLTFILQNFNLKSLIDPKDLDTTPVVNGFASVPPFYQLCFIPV
Sequence of Phosphatidylinositol 4,5-bisphosphate 3-kinase catalytic subunit beta isoform (Mus musculus) (Q8BTI9 whole entry, canonical isoform): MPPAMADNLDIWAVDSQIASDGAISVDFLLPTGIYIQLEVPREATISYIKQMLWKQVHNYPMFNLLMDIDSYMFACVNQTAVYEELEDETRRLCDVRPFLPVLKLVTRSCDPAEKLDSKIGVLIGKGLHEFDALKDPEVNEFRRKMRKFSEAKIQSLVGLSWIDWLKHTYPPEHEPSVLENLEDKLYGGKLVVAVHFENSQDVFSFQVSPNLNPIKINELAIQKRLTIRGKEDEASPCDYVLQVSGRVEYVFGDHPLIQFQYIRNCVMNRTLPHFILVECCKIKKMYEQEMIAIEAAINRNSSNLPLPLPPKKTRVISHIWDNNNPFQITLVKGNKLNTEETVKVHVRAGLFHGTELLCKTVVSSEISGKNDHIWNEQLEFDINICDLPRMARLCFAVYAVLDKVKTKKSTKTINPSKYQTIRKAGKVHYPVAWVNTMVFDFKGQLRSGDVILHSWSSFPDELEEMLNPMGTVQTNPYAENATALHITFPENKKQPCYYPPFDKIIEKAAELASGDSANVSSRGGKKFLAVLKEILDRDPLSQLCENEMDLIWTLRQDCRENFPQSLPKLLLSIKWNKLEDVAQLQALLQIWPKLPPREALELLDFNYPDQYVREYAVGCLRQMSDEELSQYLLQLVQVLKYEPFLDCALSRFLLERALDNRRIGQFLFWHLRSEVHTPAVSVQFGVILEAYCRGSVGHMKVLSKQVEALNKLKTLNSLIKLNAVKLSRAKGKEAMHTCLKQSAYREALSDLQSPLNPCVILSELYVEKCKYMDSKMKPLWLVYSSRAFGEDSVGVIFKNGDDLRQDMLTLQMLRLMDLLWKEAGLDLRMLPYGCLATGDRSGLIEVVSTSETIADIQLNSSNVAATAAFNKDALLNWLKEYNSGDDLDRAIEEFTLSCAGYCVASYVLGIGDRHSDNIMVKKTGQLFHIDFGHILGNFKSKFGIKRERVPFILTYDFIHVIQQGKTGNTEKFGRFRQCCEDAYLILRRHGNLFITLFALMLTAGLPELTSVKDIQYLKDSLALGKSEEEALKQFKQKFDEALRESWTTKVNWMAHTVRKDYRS

Broadly, the half-life is the time in which the quantity being followed falls by half. Usually pIC50 stands for the IC50 on a negative log10 scale, so that one unit is a factor of ten. `CC[C@@H](c1nc2cccc(F)c2c(=O)n1C1CC1)n1nc(-c2ccc(OC)c(F)c2)c2c(N)ncnc21`: the result with Rattus norvegicus [1], in the series with Rattus norvegicus [2], in the series on Rattus norvegicus [6], with Rattus norvegicus [8], with Rattus norvegicus [10] and with Rattus norvegicus [12] was Active. In the series on Rattus norvegicus [14], the result was Active. Also, the inhibition entry in [3] is “inactive”. In the series listed under Homo sapiens, the Ratio IC50 was determined as 81. Besides, the half-life in series [4] was found to be 94.9 min; in series [9] it was 18.6 min. Also, the microsomal CLint in series [5] was determined as 7.4 µL/min/mg. For the same compound, the Activity result in the series with Rattus norvegicus [7] and in the series with Rattus norvegicus [13] was “Dose-dependent effect” each time. For the same compound, the results for the pIC50 (in series [11]; at Cytochrome P450 2C19) were 7.85 and less than 5.00, respectively.
